Experimental data as given in publication PMC3954597 (Biochemistry, 2014).

Columns and labels:
Assay type in all cases: biochemical
[1] = biological target: T1, PTP1B (Homo sapiens, UniProt P18031); experiment: PTP assay, wild-type PTP1B; conditions: for kcat/KM x 10^7: WT PTP1B aa 1–321, pH 7.4; for kcat/KM x10^6: WT catalytic domain aa 1–321, 100 mM HEPES pH 7.4, monitored at 282 nm
T1 sequence (P18031 1-321): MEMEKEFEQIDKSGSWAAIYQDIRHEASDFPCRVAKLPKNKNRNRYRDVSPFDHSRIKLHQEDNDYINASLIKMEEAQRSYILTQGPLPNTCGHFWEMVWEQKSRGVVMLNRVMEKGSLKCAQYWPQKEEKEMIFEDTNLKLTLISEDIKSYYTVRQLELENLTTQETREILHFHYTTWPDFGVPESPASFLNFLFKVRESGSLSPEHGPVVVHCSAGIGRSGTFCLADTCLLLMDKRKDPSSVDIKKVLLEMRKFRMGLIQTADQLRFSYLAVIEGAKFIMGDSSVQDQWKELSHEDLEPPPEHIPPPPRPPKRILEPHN
How it was run: (§1)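 E. coli-expressed catalytic domains were used: wild-type, R24M or R47E PTP1B (aa 1–321), and SHP-1 (aa 205–595). Reactions started with PTP (0.5–20000 nM final) and dephosphorylation was monitored continuously at 282 nm. kcat, KM and kcat/KM came from initial-rate fits (Michaelis–Menten, or V = kcat[E][S]/KM when KM >> [S]) or from fits of progress curves.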

[2] = biological target: T2, R24M PTP1B (Homo sapiens, UniProt P18031, R24M); experiment: PTP assay, R24M PTP1B; conditions: for Km / kcat / kcat/KM x 10^7: R24M PTP1B aa 1–321, pH 7.4; for WT/R24M: ratio of kcat/KM, WT over R24M PTP1B (fold reduction by the mutation)
T2 sequence (P18031 1-321 R24M): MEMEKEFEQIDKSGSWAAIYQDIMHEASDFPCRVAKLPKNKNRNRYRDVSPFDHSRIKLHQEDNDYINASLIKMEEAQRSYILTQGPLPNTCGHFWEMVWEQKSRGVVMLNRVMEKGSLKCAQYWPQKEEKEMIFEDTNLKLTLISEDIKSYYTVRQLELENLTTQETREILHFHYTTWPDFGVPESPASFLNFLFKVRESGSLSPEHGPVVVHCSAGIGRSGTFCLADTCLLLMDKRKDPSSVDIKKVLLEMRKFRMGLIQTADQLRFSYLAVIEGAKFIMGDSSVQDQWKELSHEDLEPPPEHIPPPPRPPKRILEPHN
How it was run: as §1

[3] = biological target: T3, R47E PTP1B (Homo sapiens, UniProt P18031, R47E); experiment: PTP assay, R47E PTP1B; conditions: for Km / kcat / kcat/KM x 10^7: R47E PTP1B aa 1–321, pH 7.4; for WT/R47E: ratio of kcat/KM, WT over R47E PTP1B (fold decrease by the mutation)
T3 sequence (P18031 1-321 R47E): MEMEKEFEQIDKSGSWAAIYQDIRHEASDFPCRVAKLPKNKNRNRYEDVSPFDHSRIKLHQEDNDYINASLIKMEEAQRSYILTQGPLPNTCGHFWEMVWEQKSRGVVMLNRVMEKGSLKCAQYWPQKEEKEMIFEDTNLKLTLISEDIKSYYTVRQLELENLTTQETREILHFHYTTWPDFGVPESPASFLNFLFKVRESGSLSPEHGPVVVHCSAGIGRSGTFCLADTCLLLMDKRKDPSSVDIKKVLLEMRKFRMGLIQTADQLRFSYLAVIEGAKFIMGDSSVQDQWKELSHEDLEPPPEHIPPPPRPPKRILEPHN
How it was run: as §1

[4] = biological target: T4, PTP-PEST (Homo sapiens, UniProt Q05209); experiment: PTP assay with pY peptide substrates, PTP-PEST; conditions: catalytic domain; pH 7.4
T4 sequence (Q05209 5-300): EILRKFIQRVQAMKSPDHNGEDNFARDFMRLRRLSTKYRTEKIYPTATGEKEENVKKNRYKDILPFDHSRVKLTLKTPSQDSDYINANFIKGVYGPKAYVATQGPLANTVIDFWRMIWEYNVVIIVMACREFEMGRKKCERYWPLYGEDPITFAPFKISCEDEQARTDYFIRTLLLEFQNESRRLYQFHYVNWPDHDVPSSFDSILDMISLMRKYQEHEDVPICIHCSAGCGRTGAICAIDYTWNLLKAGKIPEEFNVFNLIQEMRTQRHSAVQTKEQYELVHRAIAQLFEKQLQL

Row | Substance | kcat/KM x 10^7 [1] | Km [2] [µM] | kcat [2] [s⁻¹] | kcat/KM x 10^7 [2] | WT/R24M [2] | Km [3] [µM] | kcat [3] [s⁻¹] | kcat/KM x 10^7 [3] | WT/R47E [3] | kcat/KM x10^6 [1] | increased PTP1B activity by R24M mutation ([2]; R24M relative to WT) [fold] | increased PTP1B activity by R47E mutation ([3]; R47E relative to WT) [fold] | kcat/KM [4] [M⁻¹ s⁻¹]
1 | AApYAAADD | 0.97 x 10^7 M^−1 s^−1 | 8.7 ± 0.4 | 37 ± 1 | 0.43 x 10^7 M^−1 s^−1 | 2.3 | 10 ± 1 | 35 ± 1 | 0.35 x 10^7 M^−1 s^−1 | 2.8 | – | – | – | –
2 | AApYAADDA | 1.1 x 10^7 M^−1 s^−1 | 6.9 ± 0.1 | 38 ± 1 | 0.55 x 10^7 M^−1 s^−1 | 2.0 | 11 ± 2 | 36 ± 2 | 0.32 x 10^7 M^−1 s^−1 | 3.4 | – | – | – | –
3 | AApYADDAA | 1.4 x 10^7 M^−1 s^−1 | 6.4 ± 0.2 | 38 ± 1 | 0.59 x 10^7 M^−1 s^−1 | 2.4 | 12 ± 1 | 34 ± 1 | 0.29 x 10^7 M^−1 s^−1 | 4.8 | – | – | – | –
4 | AApYDDAAA | 0.43 x 10^7 M^−1 s^−1 | – | – | 0.027 x 10^7 M^−1 s^−1 | 16 | 34 ± 2 | 33 ± 2 | 0.097 x 10^7 M^−1 s^−1 | 4.4 | – | – | – | –
5 | AApYDDIDE | 1.1 x 10^7 M^−1 s^−1 | 37 ± 1 | 42 ± 1 | 0.11 x 10^7 M^−1 s^−1 | 10 | 56 ± 2 | 43 ± 1 | 0.076 x 10^7 M^−1 s^−1 | 14 | 11 x10^6 M^−1 s^−1 | – | – | –
6 | AApYIRKRA | 0.042 x 10^7 M^−1 s^−1 | 52 ± 3 | 34 ± 1 | 0.065 x 10^7 M^−1 s^−1 | 0.62 | 89 ± 3 | 34 ± 2 | 0.038 x 10^7 M^−1 s^−1 | 1.1 | – | 1.6 | – | –
7 | AApYWAYDD | – | – | – | – | – | – | – | – | – | 15 x10^6 M^−1 s^−1 | – | – | –
8 | ARKRIpYAA | 0.025 x 10^7 M^−1 s^−1 | – | – | – | – | 31 ± 4 | 37 ± 2 | 0.12 x 10^7 M^−1 s^−1 | 0.21 | – | – | 5 | –
9 | Ac-AApYDLDEY-NH2 | – | – | – | – | – | – | – | – | – | 18 x10^6 M^−1 s^−1 | – | – | 1.3e+08
10 | Ac-ASSDEpYAA-NH2 | 1.7 x 10^7 M^−1 s^−1 | 3.8 ± 0.2 | 32 ± 1 | 0.84 x 10^7 M^−1 s^−1 | 2.0 | 32 ± 1 | 31 ± 1 | 0.097 x 10^7 M^−1 s^−1 | 18 | 17 x10^6 M^−1 s^−1 | – | – | 7.2e+06
